From ChEMBL document CHEMBL4480439, “Fuscasins A-D, Cycloheptapeptides from the Marine Sponge Phakellia fusca” (J Nat Prod, 2019)
pIC50: −log10 of the molar value. Calls of active or inactive are those of the source. The calls are words filed in the database; no cut-off is given here. Residues, ends and D or L forms follow the SMILES beside them.

Columns and labels:
[1] = system: HepG2; experiment: Cytotoxicity against human HepG2 cells assessed as reduction in cell viability up to 20 uM after 72 hrs by CCK8 assay; assay type: functional, cell-based
Method in brief: (§1)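 Cells grown at 37 °C in DMEM with 10% FBS and antibiotics, seeded at 3 × 10³ cells/well, and exposed to compound for 72 h. CCK-8 reagent was then added for 1 h at 37 °C in 5% CO₂, and OD was read at 450 nm. IC50 was obtained by fitting a log(inhibitor)-response model.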

[2] = system: HepG2; experiment: Cytotoxicity against human HepG2 cells assessed as reduction in cell viability after 72 hrs by CCK8 assay; assay type: functional, cell-based; conditions: HepG2, 72 h; method in brief: as §1
[3] = system: NCI-H460; experiment: Cytotoxicity against human NCI-H460 cells assessed as reduction in cell viability up to 20 uM after 72 hrs by CCK8 assay; assay type: functional, cell-based
Method in brief: (§2)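 Cells maintained in RPMI 1640 with 10% FBS and antibiotics, plated at 3 × 10³ cells/well, and treated for 72 h. After 1 h incubation with CCK-8 at 37 °C in 5% CO₂, absorbance was recorded at 450 nm. IC50 came from a log(inhibitor)-response curve fit.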

[4] = system: MCF7; experiment: Cytotoxicity against human MCF7 cells assessed as reduction in cell viability up to 20 uM after 72 hrs by CCK8 assay; assay type: functional, cell-based; method in brief: as §1
[5] = system: H9c2; experiment: Cytotoxicity against rat H9c2 cells assessed as reduction in cell viability up to 100 uM after 72 hrs by CCK8 assay; assay type: cell-based; conditions: h9c2, 72 h; method in brief: as §1
[6] = system: SW480; experiment: Cytotoxicity against human SW480 cells assessed as reduction in cell viability up to 20 uM after 72 hrs by CCK8 assay; assay type: functional, cell-based; method in brief: as §2
[7] = system: PC-9; experiment: Cytotoxicity against human PC9 cells assessed as reduction in cell viability up to 20 uM after 72 hrs by CCK8 assay; assay type: functional, cell-based; method in brief: as §2
[8] = system: HeLa; experiment: Cytotoxicity against human HeLa cells assessed as reduction in cell viability up to 20 uM after 72 hrs by CCK8 assay; assay type: functional, cell-based; method in brief: as §1

CC(C)C[C@@H]1NC(=O)[C@H](C)NC(=O)[C@@H]2CCCN2C(=O)[C@H](C)NC(=O)[C@H](Cc2ccc(O)cc2)NC(=O)[C@@H]2CCCN2C(=O)[C@H](Cc2ccc(O)cc2)NC1=O (cyclo(ALYPYAP))
Activity [1]: inactive

CC(C)C[C@@H]1NC(=O)[C@H](C)NC(=O)[C@H](Cc2ccc(O)cc2)NC(=O)[C@H](CCCNC(=N)N)NC(=O)[C@H](CC(N)=O)NC(=O)[C@H](C(C)C)NC(=O)[C@@H]2CCCN2C1=O (cyclo(ALPVNRY))
Activity [1]: inactive

CC(C)C[C@@H]1NC(=O)[C@H](Cc2ccc(O)cc2)NC(=O)[C@H](CC(=O)O)NC(=O)[C@@H]2CCCN2C(=O)[C@H](CC(C)C)NC(=O)[C@@H]2CCCN2C(=O)[C@H](CC(C)C)NC1=O (cyclo(DYLLPLP))
Activity [1]: inactive

CC(C)C[C@@H]1NC(=O)[C@H](C(C)C)NC(=O)[C@H](Cc2ccccc2)N2C(=O)C[C@H](NC(=O)[C@@H]3CCCN3C(=O)[C@@H]3CCCN3C(=O)[C@@H]3CCCN3C1=O)C2=O
pIC50 [2]: 5.34
Activity [3]: inactive
Activity [4]: inactive
Activity [5]: Non-Toxic
Activity [6]: inactive
Activity [7]: inactive
Activity [8]: inactive
